The values below come from ChEMBL document CHEMBL4190227, “Syntheses, toxicities and anti-inflammation of H2S-donors based on non-steroidal anti-inflammatory drugs” (Eur J Med Chem, 2017).

The species named for series [1] is Danio rerio. In words: Toxicity in AB zebrafish embryo assessed as vitelline cyst at 0.5 uM measured at 96 hrs post fertilization by stereoscopic dissecting light microscopic analysis. The class given is organism-based. The settings on record: in vivo. The method, boiled down: (§1)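 AB embryos exposed from 4 hpf through 96 hpf to compound or DMF vehicle (1:1000); malformations scored at 96 hpf under stereoscopic dissecting microscope; 100 embryos per group in three replicates; three independent experiments, mean ± SD.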

The next series concerns HepG2. Put plainly: Cytotoxicity against human HepG2 cells assessed as reduction in cell survival after 24 hrs by MTT assay. The class given is cell-based. The settings on record: HepG2, 24 h. On the technique in general: Tetrazolium dyes change colour on reduction, which living cells bring about.
The species entered for series [2] is Danio rerio. In words: Toxicity in AB zebrafish embryo assessed as rate of embryo malformation at 20 uM measured at 96 hrs post fertilization by stereoscopic dissecting light microscopic analysis relative to DMF. The class given is organism-based. The conditions noted are these: in vivo. The method, boiled down:
as §1

The nature of series [3]: (§2) Cytotoxicity against mouse RAW264.7 cells assessed as cell viability at 10 to 100 uM treated for 24 hrs in absence of LPS by MTT assay. The class given is cell-based. The settings on record: RAW264.7 cells, read-out: Activity. A digest of the protocol:
(§3)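 Macrophages in high-glucose DMEM + 10% heat-inactivated FBS, 2 mM glutamine, 37 °C, 5% CO2; exposed 24 h to 10, 50, 100 μM with or without LPS 1 μg/mL; MTT added 4 h, formazan dissolved in DMSO, A570, expressed as % of control; four independent experiments.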

The nature of series [4]: Drug degradation in phosphate buffer assessed as H2S release by measuring test compound half life at 40 uM measured every 5 mins in presence of TECP by UV-Vis spectrometry. The class given is physicochemical. The method, boiled down: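 Sulfide release at 37.5 °C: donor (40 mM THF stock) added to pH 7.4 phosphate buffer with 1.0 mM TECP; aliquots taken every 5 min into methylene blue cocktail (zinc acetate, N,N-dimethyl-1,4-phenylenediamine, FeCl3 in HCl), A670 read 15 min later; H2S from Na2S calibration curve; concentration vs time curve; four independent experiments.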

The nature of series [5]: (§4) Cytotoxicity against mouse RAW264.7 cells assessed as cell viability at 10 to 100 uM treated for 24 hrs post LPS induction by MTT assay. The class given is cell-based. The conditions noted are these: RAW264.7 cells, read-out: Activity. A digest of the protocol: as §3
The species named for series [6] is Danio rerio. Put plainly: Toxicity in AB zebrafish embryo assessed as embryonic spontaneous movement frequencies per minute at 1 to 20 uM measured at 24 hrs post fertilization by stereoscopic dissecting light microscopic analysis (reference value: 15 /min). The conditions noted are these: in vivo. The class given is organism-based. A digest of the protocol:
(§5)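 AB embryos exposed from 4 to 24 hpf to compound (0.5–20 μM) or DMF vehicle (1:1000); ten embryos per group chosen randomly; spontaneous movement recorded under stereoscopic dissecting microscope, frequency per min counted at 24 hpf; three independent experiments, mean ± SD.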

Series [7] has as its system RAW264.7. The description is as §2. The conditions noted are these: raw264.7, 24 h, 100 µM. The class given is cell-based. The method, boiled down: as §3
In series [8] the test system is RAW264.7. In words: Antiinflammatory activity in mouse RAW264.7 cells assessed as LPS-induced TNFalpha levels at 100 uM incubated for 24 hrs post LPS induction by ELISA relative to control. The class given is functional. A digest of the protocol:
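LPS (1 μg/mL) for 4 h, then compound at 10, 50, 100 μM for 24 h; cells lysed in RIPA, spun 12,000×g 10 min, protein normalised by BCA to 0.1 mg/mL; target (TNF-α, HO-1, IL-10 or COX-2) quantified by sandwich ELISA kit with mouse-specific polyclonal antibodies; four independent experiments.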

Series [9] in a line: Toxicity in AB zebrafish embryo assessed as percentage of embryos alive at 20 uM measured at 120 hrs post fertilization by dissecting light microscopic analysis relative to DMF. The class given is organism-based, Danio rerio. The settings on record: read-out: Activity. A digest of the protocol: (§6)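 Wild-type AB zebrafish embryos, collected within 1 h of lights-on and washed in E3 medium, were exposed one embryo per well in 200 μL test solution, with plates sealed against evaporation. There were 100 embryos per group, split into three replicate groups. Mortality was recorded at 24–168 hpf. DMF vehicle (1:1000) served as control. Results are mean ± SD of three replicates.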

The species named for series [10] is Danio rerio. Put plainly: Toxicity in AB zebrafish embryo assessed as embryonic spontaneous movement frequencies per minute at 10 uM measured at 24 hrs post fertilization by stereoscopic dissecting light microscopic analysis (reference value: 15.9 /min). The class given is organism-based. The conditions noted are these: in vivo. The method, boiled down:
as §5

In series [11] the test system is RAW264.7. Described as §4. The class given is cell-based. The conditions noted are these: raw264.7, 24 h, 100 µM. A digest of the protocol:
as §3

The target in series [12] is T1, Nitric oxide synthase, inducible (Mus musculus) (UniProt P29477).
T1 sequence (whole entry): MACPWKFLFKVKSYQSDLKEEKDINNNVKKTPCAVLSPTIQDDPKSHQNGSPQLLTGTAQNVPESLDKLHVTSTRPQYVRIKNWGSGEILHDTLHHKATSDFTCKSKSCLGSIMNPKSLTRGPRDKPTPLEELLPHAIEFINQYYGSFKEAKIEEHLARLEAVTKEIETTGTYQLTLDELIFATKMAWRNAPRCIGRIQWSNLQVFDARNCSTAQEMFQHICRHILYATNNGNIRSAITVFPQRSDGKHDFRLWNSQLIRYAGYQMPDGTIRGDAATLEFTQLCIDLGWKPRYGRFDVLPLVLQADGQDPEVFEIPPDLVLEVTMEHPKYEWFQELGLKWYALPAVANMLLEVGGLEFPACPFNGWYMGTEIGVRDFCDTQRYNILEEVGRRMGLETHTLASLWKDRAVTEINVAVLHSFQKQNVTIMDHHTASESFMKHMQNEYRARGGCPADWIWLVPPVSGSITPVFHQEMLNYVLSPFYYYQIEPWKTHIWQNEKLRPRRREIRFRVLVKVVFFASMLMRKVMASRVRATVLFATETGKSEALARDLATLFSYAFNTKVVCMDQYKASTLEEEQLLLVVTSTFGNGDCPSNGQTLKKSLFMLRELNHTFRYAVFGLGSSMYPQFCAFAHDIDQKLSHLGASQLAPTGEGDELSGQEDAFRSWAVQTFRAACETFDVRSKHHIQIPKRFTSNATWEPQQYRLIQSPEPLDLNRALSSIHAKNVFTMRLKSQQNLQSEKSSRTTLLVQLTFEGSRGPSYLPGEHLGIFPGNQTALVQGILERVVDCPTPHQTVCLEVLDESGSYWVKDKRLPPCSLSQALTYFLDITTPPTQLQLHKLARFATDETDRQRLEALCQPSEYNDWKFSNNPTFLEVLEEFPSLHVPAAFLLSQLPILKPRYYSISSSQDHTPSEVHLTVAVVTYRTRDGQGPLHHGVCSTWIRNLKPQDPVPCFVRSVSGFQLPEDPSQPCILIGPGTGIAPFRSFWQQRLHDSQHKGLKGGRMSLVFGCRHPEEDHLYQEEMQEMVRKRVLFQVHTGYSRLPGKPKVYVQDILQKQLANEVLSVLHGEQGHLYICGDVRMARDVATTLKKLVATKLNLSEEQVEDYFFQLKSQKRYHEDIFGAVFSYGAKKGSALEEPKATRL
In words: Inhibition of iNOS in mouse RAW264.7 cells assessed as reduction in LPS-induced NO production at 50 uM administered for 24 hrs post LPS induction by Griess method relative to control. The class given is cell-based. A digest of the protocol: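 RAW264.7 cells stimulated with LPS 1 μg/mL for 4 h, then compound (10, 50, 100 μM) for 24 h; culture medium reacted with Griess reagents I and II, absorbance 570 nm; nitrite from sodium nitrite standard curve (0–100 μM in medium); four independent experiments, mean ± SD.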

Series [13] is described as follows: Toxicity in AB zebrafish embryo assessed as percentage of embryos alive at 10 uM measured at 120 hrs post fertilization by dissecting light microscopic analysis relative to DMF. The class given is organism-based, Danio rerio. The settings on record: read-out: Activity. The method, boiled down:
as §6

As usually defined, the IC50 is the concentration that inhibits the measured activity by half. What is called half-life is the time needed for the level to fall by half in the phase considered. `CC(C)Cc1ccc(C(C)C(=O)Oc2ccc(C(N)=S)cc2)cc1` (stereo not given): the Activity entry was “Toxic” in the series listed under Danio rerio [1], 5% in the series listed under Danio rerio [2] and 11 min⁻¹ in the series listed under Danio rerio [6]. For the same compound, the IC50 in the series on HepG2 was determined as 89.3 µM. The viability at 24 h, up to 100 µM in [3] and in [5] was 70 to 110% each time. Besides, the half-life at 40 µM in [4] was 20.1 min.

The term inhibition denotes the change of the read-out against control, counted positive when it falls. On to `CC(=O)Nc1ccc(OC(=O)CCCCC2CCSS2)cc1` (stereo not given), for which, in the series on HepG2, the IC50 came out at 966 µM. Besides, the Activity result with RAW264.7 [7] was “Non-Toxic”; in the series on RAW264.7 [8] it was 50%; in the series filed under Danio rerio [10], 13.5 min⁻¹; with RAW264.7 [11] it was “Non-Toxic”. Further, the survival at 120 h, 20 µM in series [9] amounted to 41%. For the same compound, the inhibition in [12] was determined as 60%. For the same compound, in [13], the survival at 120 h, 10 µM is 51%.
